# Measurements reported in ChEMBL document CHEMBL1143313, “Synthesis of novel 4,6-di(substituted)amino-1,2-dihydro-1,3,5-triazine derivatives as topical antiseptic agents” (2009).
# Key:
# Assay type in all cases: functional
# [1] = tested on: Escherichia coli; assay: Bactericidal activity against Escherichia coli NIHJ JC-2 preincubated for 1 min before addition of growth medium measured after 40 to 48 hrs
# [2] = tested on: Escherichia coli; assay: Bactericidal activity against Escherichia coli NIHJ JC-2 preincubated for 3 mins before addition of growth medium measured after 40 to 48 hrs
# [3] = tested on: Escherichia coli; assay: Bactericidal activity against Escherichia coli NIHJ JC-2 preincubated for 5 mins before addition of growth medium measured after 40 to 48 hrs
# [4] = tested on: Pseudomonas aeruginosa; assay: Bactericidal activity against Pseudomonas aeruginosa PAO1 preincubated for 1 min before addition of growth medium measured after 40 to 48 hrs
# [5] = tested on: Pseudomonas aeruginosa; assay: Bactericidal activity against Pseudomonas aeruginosa PAO1 preincubated for 3 mins before addition of growth medium measured after 40 to 48 hrs
# [6] = tested on: Pseudomonas aeruginosa; assay: Bactericidal activity against Pseudomonas aeruginosa PAO1 preincubated for 5 mins before addition of growth medium measured after 40 to 48 hrs
# [7] = tested on: Staphylococcus aureus; assay: Antibacterial activity against Staphylococcus aureus 209PJC after 24 hrs
# Method in brief: (§1)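 Value is the minimal inhibitory concentration (MIC) against the test organism, read after 24 h of incubation.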
# [8] = tested on: Staphylococcus aureus; assay: Antibacterial activity against methicillin-resistant Staphylococcus aureus 97-115 after 24 hrs
# Method in brief: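 Read-out is the minimal inhibitory concentration (MIC), taken after 24 h incubation with the test organism.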
# [9] = tested on: Escherichia coli; assay: Antibacterial activity against Escherichia coli NIHJ JC-2 after 24 hrs; method in brief: as §1
# [10] = tested on: Pseudomonas aeruginosa; assay: Antibacterial activity against Pseudomonas aeruginosa PAO1; method in brief: as §1
# [11] = tested on: Staphylococcus aureus; assay: Bactericidal activity against Staphylococcus aureus 209PJC preincubated for 1 min before addition of growth medium measured after 40 to 48 hrs
# [12] = tested on: Staphylococcus aureus; assay: Bactericidal activity against Staphylococcus aureus 209PJC preincubated for 3 mins before addition of growth medium measured after 40 to 48 hrs
# [13] = tested on: Staphylococcus aureus; assay: Bactericidal activity against Staphylococcus aureus 209PJC preincubated for 5 mins before addition of growth medium measured after 40 to 48 hrs
# [14] = tested on: Staphylococcus aureus; assay: Bactericidal activity against methicillin-resistant Staphylococcus aureus 97-115 preincubated for 1 min before addition of growth medium measured after 40 to 48 hrs
# Method in brief: (§2)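 Read-out is the minimal bactericidal concentration (MBC), taken after 1, 3 and 5 min contact of compound with the test organism.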
# [15] = tested on: Staphylococcus aureus; assay: Bactericidal activity against methicillin-resistant Staphylococcus aureus 97-115 preincubated for 3 mins before addition of growth medium measured after 40 to 48 hrs; method in brief: as §2
# [16] = tested on: Staphylococcus aureus; assay: Bactericidal activity against methicillin-resistant Staphylococcus aureus 97-115 preincubated for 5 mins before addition of growth medium measured after 40 to 48 hrs; method in brief: as §2
Structure (SMILES),MBC [1] [µg/mL],MBC [2] [µg/mL],MBC [3] [µg/mL],MBC [4] [µg/mL],MBC [5] [µg/mL],MBC [6] [µg/mL],MIC [7] [µg/mL],MIC [8] [µg/mL],MIC [9] [µg/mL],MIC [10] [µg/mL],MBC [11] [µg/mL],MBC [12] [µg/mL],MBC [13] [µg/mL],MBC [14] [µg/mL],MBC [15] [µg/mL],MBC [16] [µg/mL]
CC(=O)O.CCCCCCCCNC1=NC(C)(C)NC(NCCc2ccccc2)=N1,6.3,3.1,3.1,6.3,6.3,3.1,0.8,1.6,25,25,50,12.5,12.5,> 100,> 100,> 100
CC(=O)O.CCCCCCCCCCNC1=NC(C)(C)NC(Nc2ccccc2)=N1,–,–,–,–,–,–,0.4,0.4,12.5,100,–,–,–,–,–,–
CC(=O)O.CCCCCCCCNC1=NC(C)(C)NC(NCc2ccccc2)=N1,12.5,6.3,6.3,25,12.5,12.5,0.8,1.6,12.5,25,25,12.5,6.3,> 50,50,50
CC(=O)O.CCCCCCCCCCNC1=NC(C)(C)NC(NCc2ccc(C)cc2)=N1,–,–,–,–,–,–,0.8,0.8,100,100,–,–,–,–,–,–
CCCCCCCCCNC1=NC(C)(C)NC(NCc2ccc(OC)cc2)=N1.CS(=O)(=O)O,12.5,6.3,3.1,25,12.5,12.5,0.8,1.6,25,50,6.3,6.3,3.1,> 100,> 100,> 100
CC(=O)O.CCCCCCCCCNC1=NC(C)(C)NC(NCc2ccccc2)=N1,6.3,6.3,3.1,6.3,3.1,3.1,0.8,1.6,12.5,12.5,12.5,6.3,6.3,12.5,6.3,6.3
CC(=O)O.CCCCCCCCCCNC1=NC(C)(C)NC(NCCc2ccccc2)=N1,12.5,12.5,12.5,25,12.5,12.5,0.8,0.8,25,25,50,12.5,12.5,> 50,> 50,> 50
CC(=O)O.CCCCCCCNC1=NC(C)(C)NC(NCc2ccc(C)cc2)=N1,25,12.5,12.5,25,12.5,12.5,0.8,1.6,25,50,25,12.5,12.5,50,50,50
CC(=O)O.CCCCCCCCCCCNC1=NC(C)(C)NC(NCc2ccc(OC)cc2)=N1,–,–,–,–,–,–,0.4,0.8,100,100,–,–,–,–,–,–
CC(=O)O.CCCCCCCCCNC1=NC(C)(C)NC(NCCc2ccccc2)=N1,12.5,3.1,3.1,12.5,3.1,1.6,0.4,0.8,12.5,12.5,25,12.5,6.3,25,12.5,6.3
CC(=O)O.CCCCCCCCCCNC1=NC(C)(C)NC(NCc2ccc(OC)cc2)=N1,12.5,6.3,6.3,12.5,3.1,3.1,0.4,0.8,25,50,12.5,6.3,3.1,25,6.3,6.3
CC(=O)O.CCCCCCCCNC1=NC(NCCC)=NC(C)(C)N1,–,–,–,–,–,–,1.6,6.3,100,100,–,–,–,–,–,–
CC(=O)O.CCCCCCCCNC1=NC(C)(C)NC(NCc2ccc(C(F)(F)F)cc2)=N1,3.1,3.1,3.1,12.5,6.3,6.3,0.4,0.8,50,25,12.5,6.3,6.3,6.3,6.3,6.3
CC(=O)O.CCCCCCCCCCCNC1=NC(C)(C)NC(NCc2ccccc2)=N1,–,–,–,–,–,–,0.4,0.8,100,100,–,–,–,–,–,–
CC(=O)O.CCCCCCCCNC1=NC(C)(C)NC(NCc2ccc(Cl)cc2)=N1,3.1,1.6,1.6,6.3,1.6,1.6,0.8,0.8,25,25,3.1,3.1,3.1,6.3,6.3,6.3
CC(=O)O.CCCCCCCCNC1=NC(C)(C)NC(NCc2ccccc2Cl)=N1,3.1,3.1,1.6,6.3,3.1,1.6,0.8,0.8,25,25,12.5,6.3,6.3,12.5,6.3,6.3
CC(=O)O.CCCCCCCCCNC1=NC(C)(C)NC(NCc2ccc(C)cc2)=N1,6.3,1.6,1.6,12.5,3.1,3.1,0.8,0.8,25,50,6.3,3.1,3.1,25,12.5,12.5
CC(=O)O.CCCCCCCNC1=NC(C)(C)NC(Nc2ccccc2)=N1,–,–,–,–,–,–,6.3,6.3,50,100,–,–,–,–,–,–
CC(=O)O.CCCCCCCCNC1=NC(C)(C)NC(NCCCCCCCC)=N1,–,–,–,–,–,–,0.8,1.6,100,> 100,–,–,–,–,–,–
CC(=O)O.CCCCCCCCCCNC1=NC(C)(C)NC(NCc2ccccc2)=N1,25,12.5,6.3,3.1,3.1,1.6,0.4,0.4,12.5,25,6.3,6.3,6.3,12.5,6.3,6.3
